In ChEMBL document CHEMBL4359865, “Synthesis and evaluation of 2,5-furan, 2,5-thiophene and 3,4-thiophene-based derivatives as CXCR4 inhibitors” (Eur J Med Chem, 2019):

Experiments:
[1] = target: C-X-C chemokine receptor type 4 (Homo sapiens) (UniProt P61073); test: Inhibition of biotinylated TN14003 binding to CXCR4 in human MDA-MB-231 cells preincubated for 10 mins followed by biotinylated-TN14003 addition measured after 30 mins by streptavidin-rhodamine staining based fluorescence microscopic analysis; format: cell-based
Chain of C-X-C chemokine receptor type 4 (Homo sapiens) (P61073 whole entry): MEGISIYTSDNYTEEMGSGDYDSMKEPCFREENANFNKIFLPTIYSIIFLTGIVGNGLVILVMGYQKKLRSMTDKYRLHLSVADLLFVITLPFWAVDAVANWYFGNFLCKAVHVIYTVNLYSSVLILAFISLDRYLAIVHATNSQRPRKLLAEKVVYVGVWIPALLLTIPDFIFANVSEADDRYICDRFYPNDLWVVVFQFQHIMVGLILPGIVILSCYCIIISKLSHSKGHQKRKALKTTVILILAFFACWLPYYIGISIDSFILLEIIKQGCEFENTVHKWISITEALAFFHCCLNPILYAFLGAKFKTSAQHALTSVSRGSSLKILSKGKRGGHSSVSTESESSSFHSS
Outline: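 MDA-MB-231 cells (CXCR4-overexpressing) exposed to compound at 1, 10, 100 and 1000 nM for 10 min at room temperature. Cells fixed in chilled 4% paraformaldehyde, rehydrated in PBS, then stained with 0.05 µg/mL biotinylated TN14003 for 30 min at room temperature, washed three times in PBS, and stained with streptavidin-rhodamine (1:150) for 30 min. Read by fluorescence microscopy. EC taken as the lowest concentration, by order of magnitude, giving a significant drop in fluorescence versus control.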

[2] = Toxicity in C57BL/6J mouse at 10 mg/kg, ip; format: organism-based; conditions: in vivo
[3] = target: C-X-C chemokine receptor type 4 (Homo sapiens) (UniProt P61073); test: Inhibition of CXCR4-mediated chemotaxis in human MDA-MB-231 cells assessed as reduction in CXCL12alpha-induced cell invasion at 100 nM incubated for 22 hrs by hematoxylin/eosin dye-based matrigel assay relative to control
Outline: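 Run in a Matrigel invasion chamber. The bottom chamber held CXCL12 (200 ng/mL). MDA-MB-231 cells were treated with compound at 100 nM, placed in the top chamber, and incubated 22 h in a humidified incubator. Non-invading cells were swabbed off; cells in the bottom chamber were H&E-stained, fixed in methanol and counted. Results given as % inhibition of invasion versus negative control.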

Mus musculus = test: Antiinflammatory activity in C57BL/6J mouse assessed as inhibition of carrageenan-induced paw edema at 10 mg/kg, ip daily dosed 30 mins after carrageenan challenge and measured after 74 hrs carrageenan challenge and 2 hrs post last dose by caliper method relative to control; format: functional

For `Cc1cccc(NCc2ccc(CNc3cccc(C)c3)o2)c1`, the EC [1] was greater than 1000 nM.
Work on `Clc1cccc(NCc2cscc2CNc2cccc(Cl)c2)c1` yielded an EC [1] greater than 1000 nM.
`CCc1cccc(NCc2ccc(CNc3cccc(CC)c3)s2)c1` showed an EC [1] greater than 1000 nM.
`Fc1ccc(NCc2ccc(CNc3ccc(F)cc3)s2)cc1` gave an EC [1] greater than 1000 nM.
`FC(F)(F)c1ccccc1NCc1ccc(CNc2ccccc2C(F)(F)F)s1` gave an EC [1] greater than 1000 nM.
In the case of `Cc1ccccc1NCc1ccc(CNc2ccccc2C)s1`, the EC [1] is reported as 10 nM, the Activity [2] is reported as “Non-Toxic” and the inhibition [3] is reported as 61%.
With `COc1ccc(NCc2ccc(CNc3ccc(OC)cc3)s2)cc1` the EC [1] was 10 nM, the Activity [2] was “Non-Toxic” and the inhibition [3] was 84%.
In the case of `CCc1ccccc1NCc1ccc(CNc2ccccc2CC)s1`, the EC [1] is reported as 1000 nM.
For `Cc1ccc(NCc2cscc2CNc2ccc(C)cc2)cc1`, the EC [1] was greater than 1000 nM.
With `c1ccc(NCc2ccc(CNc3ccccn3)cc2)nc1` the Activity [2] was “Non-Toxic” and the inhibition in vivo at 10 mg/kg (Mus musculus) was 40%.
Molecule `FC(F)(F)c1cccc(NCc2cscc2CNc2cccc(C(F)(F)F)c2)c1` has an EC [1] greater than 1000 nM.
For `CCc1ccc(NCc2ccc(CNc3ccc(CC)cc3)s2)cc1`, the EC [1] was greater than 1000 nM.
Molecule `FC(F)(F)c1ccccc1NCc1ccc(CNc2ccccc2C(F)(F)F)o1` has an EC [1] of 100 nM and an inhibition [3] of 24%.
Work on `Clc1ccc(NCc2cscc2CNc2ccc(Cl)cc2)cc1` yielded an EC [1] greater than 1000 nM.
Work on `Fc1ccc(NCc2cscc2CNc2ccc(F)cc2)cc1` yielded an EC [1] greater than 1000 nM.
For `FC(F)(F)c1cccc(NCc2ccc(CNc3cccc(C(F)(F)F)c3)s2)c1`, the EC [1] was 100 nM, the Activity [2] was “Non-Toxic” and the inhibition [3] was 77%.
For `c1ccc(NCc2cscc2CNc2ccccc2)cc1`, the EC [1] was 10 nM, the Activity [2] was “Non-Toxic” and the inhibition [3] was 72%.
`Fc1cccc(NCc2ccc(CNc3cccc(F)c3)o2)c1` showed an EC [1] greater than 1000 nM.
Molecule `CCc1cccc(NCc2ccc(CNc3cccc(CC)c3)o2)c1` has an EC [1] greater than 1000 nM.
Work on `Fc1cccc(NCc2cscc2CNc2cccc(F)c2)c1` yielded an EC [1] greater than 1000 nM.
`COc1ccccc1NCc1ccc(CNc2ccccc2OC)o1` showed an EC [1] of 100 nM and an inhibition [3] of 5%.
`FC(F)(F)c1ccc(NCc2ccc(CNc3ccc(C(F)(F)F)cc3)s2)cc1` showed an EC [1] greater than 1000 nM.
In the case of `c1ccc(NCc2ccc(CNc3ccccc3)s2)cc1`, the EC [1] is reported as 1 nM, the Activity [2] is reported as “Non-Toxic” and the inhibition [3] is reported as 68%. It also gave an inhibition in vivo at 10 mg/kg (Mus musculus) of 30%.
Work on `c1ccc(NCc2ccc(CNc3ccccc3)o2)cc1` yielded an EC [1] greater than 1000 nM.
With `Cc1cccc(NCc2ccc(CNc3cccc(C)c3)s2)c1` the EC [1] was greater than 1000 nM.
For `Clc1ccc(NCc2ccc(CNc3ccc(Cl)cc3)o2)cc1`, the EC [1] was 10 nM, the Activity [2] was “Non-Toxic” and the inhibition [3] was 48%. It also gave an inhibition in vivo at 10 mg/kg (Mus musculus) of 17%.
With `Clc1cccc(NCc2ccc(CNc3cccc(Cl)c3)s2)c1` the EC [1] was 100 nM, the Activity [2] was “Non-Toxic” and the inhibition [3] was 51%.
With `c1cc(CN2CCOCC2)sc1CN1CCOCC1` the EC [1] was greater than 1000 nM.
`Clc1ccccc1NCc1ccc(CNc2ccccc2Cl)o1` gave an EC [1] greater than 1000 nM.
For `Clc1ccccc1NCc1ccc(CNc2ccccc2Cl)s1`, the EC [1] was 10 nM, the Activity [2] was “Non-Toxic” and the inhibition [3] was 93%. It also gave an inhibition in vivo at 10 mg/kg (Mus musculus) greater than 5%.
For `CCc1ccc(NCc2ccc(CNc3ccc(CC)cc3)o2)cc1`, the EC [1] was greater than 1000 nM.
`Cc1cccc(NCc2cscc2CNc2cccc(C)c2)c1` showed an EC [1] greater than 1000 nM.
With `Fc1ccc(NCc2ccc(CNc3ccc(F)cc3)o2)cc1` the EC [1] was 100 nM, the Activity [2] was “Non-Toxic” and the inhibition [3] was 53%. For the same molecule, the inhibition in vivo at 10 mg/kg (Mus musculus) was 31%.
Work on `FC(F)(F)c1ccc(NCc2cscc2CNc2ccc(C(F)(F)F)cc2)cc1` yielded an EC [1] greater than 1000 nM.
In the case of `Fc1cccc(NCc2ccc(CNc3cccc(F)c3)s2)c1`, the EC [1] is reported as greater than 1000 nM.
With `FC(F)(F)c1cccc(NCc2ccc(CNc3cccc(C(F)(F)F)c3)o2)c1` the EC [1] was greater than 1000 nM.
For `Fc1ccccc1NCc1ccc(CNc2ccccc2F)o1`, the EC [1] was 10 nM, the Activity [2] was “Non-Toxic” and the inhibition [3] was 71%.
In the case of `COc1ccccc1NCc1ccc(CNc2ccccc2OC)s1`, the EC [1] is reported as 10 nM, the Activity [2] is reported as “Non-Toxic” and the inhibition [3] is reported as 52%.
`CCc1ccccc1NCc1ccc(CNc2ccccc2CC)o1` showed an EC [1] of 1000 nM.
`Cc1ccccc1NCc1ccc(CNc2ccccc2C)o1` gave an EC [1] greater than 1000 nM.
Work on `Fc1ccccc1NCc1ccc(CNc2ccccc2F)s1` yielded an EC [1] of 1000 nM.
With `c1cc(CN2CCSCC2)oc1CN1CCSCC1` the EC [1] was 10 nM and the inhibition [3] was 79%.
`COc1cccc(NCc2ccc(CNc3cccc(OC)c3)o2)c1` showed an EC [1] greater than 1000 nM.
`Clc1cccc(NCc2ccc(CNc3cccc(Cl)c3)o2)c1` gave an EC [1] greater than 1000 nM.
With `COc1cccc(NCc2ccc(CNc3cccc(OC)c3)s2)c1` the EC [1] was 1000 nM.
For `Cc1ccc(NCc2ccc(CNc3ccc(C)cc3)o2)cc1`, the EC [1] was 100 nM, the Activity [2] was “Non-Toxic” and the inhibition [3] was 75%. The inhibition in vivo at 10 mg/kg (Mus musculus) was 15%.
With `c1cc(CN2CCSCC2)sc1CN1CCSCC1` the EC [1] was 1 nM, the Activity [2] was “Non-Toxic” and the inhibition [3] was 88%.
Molecule `CSc1ccc(NCc2ccc(CNc3ccc(SC)cc3)o2)cc1` has an EC [1] greater than 1000 nM.
Work on `Clc1ccc(NCc2ccc(CNc3ccc(Cl)cc3)s2)cc1` yielded an EC [1] of 1 nM and an inhibition [3] of 22%.
Molecule `CSc1ccc(NCc2ccc(CNc3ccc(SC)cc3)s2)cc1` has an EC [1] of 100 nM and an inhibition [3] of 88%.
With `Cc1ccc(NCc2ccc(CNc3ccc(C)cc3)s2)cc1` the EC [1] was 100 nM, the Activity [2] was “Non-Toxic” and the inhibition [3] was 49%.
For `c1cc(CN2CCOCC2)oc1CN1CCOCC1`, the EC [1] was 1000 nM.
Work on `COc1ccc(NCc2ccc(CNc3ccc(OC)cc3)o2)cc1` yielded an EC [1] greater than 1000 nM.
With `CN1CCN(Cc2ccc(CN3CCN(C)CC3)s2)CC1` the EC [1] was 100 nM and the inhibition [3] was 86%.
For `FC(F)(F)c1ccc(NCc2ccc(CNc3ccc(C(F)(F)F)cc3)o2)cc1`, the EC [1] was greater than 1000 nM.
With `CN1CCN(Cc2ccc(CN3CCN(C)CC3)o2)CC1` the EC [1] was 10 nM, the Activity [2] was “Non-Toxic” and the inhibition [3] was 82%.
Work on `CCc1ccc(NCc2cscc2CNc2ccc(CC)cc2)cc1` yielded an EC [1] greater than 1000 nM.
